Our source for the inhibition, Activity and CC50 values is ChEMBL document CHEMBL4765368, “Structure guided design and synthesis of furyl thiazolidinedione derivatives as inhibitors of GLUT 1 and GLUT 4, and evaluation of their anti-leukemic potential” (Eur J Med Chem, 2020).

Each structure is given as a SMILES string. The source made the active and inactive calls. The calls are words filed in the database; no cut-off is given here.

Test [1] has as its target T1, Solute carrier family 2, facilitated glucose transporter member 5 (Homo sapiens) (UniProt P22732).
T1 sequence (whole entry): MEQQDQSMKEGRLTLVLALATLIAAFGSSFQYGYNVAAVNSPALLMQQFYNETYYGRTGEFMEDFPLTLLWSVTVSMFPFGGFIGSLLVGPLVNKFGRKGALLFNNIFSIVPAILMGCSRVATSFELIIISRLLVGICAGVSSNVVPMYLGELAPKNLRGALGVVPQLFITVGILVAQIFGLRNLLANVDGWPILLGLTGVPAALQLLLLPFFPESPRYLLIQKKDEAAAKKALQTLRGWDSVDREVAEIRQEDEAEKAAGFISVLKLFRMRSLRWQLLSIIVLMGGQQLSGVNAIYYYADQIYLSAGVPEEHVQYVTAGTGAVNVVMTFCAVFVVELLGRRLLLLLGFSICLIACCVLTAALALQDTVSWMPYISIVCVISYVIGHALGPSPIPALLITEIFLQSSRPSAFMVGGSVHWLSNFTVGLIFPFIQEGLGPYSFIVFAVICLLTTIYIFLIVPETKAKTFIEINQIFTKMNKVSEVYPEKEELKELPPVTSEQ
In words: Inhibition of transport activity of human GLUT5 expressed in hexose transporter deficient VW4000 yeast cells assessed as reduction in transporter-mediated [14C]-fructose uptake into cells at 100 uM measured after 10 mins by scintillation counting method. It counts as cell-based. The procedure, abridged: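 The hxt0 yeast strain expressing one human GLUT was grown at 30 °C and resuspended in PBS pH 7.4 at OD600 ~10. Uptake was started with 14C-glucose at 5 mM final (GLUT1, GLUT4) or 14C-fructose at 10 mM final (GLUT5). It was quenched after 10 min with ice-cold 0.1 M KPi/0.1 M LiCl pH 5.5, filtered and counted by scintillation. Compound at 100 μM with 1% DMSO; DMSO control and phloretin 200 μM (GLUT1/4) or MSNBA 100 μM (GLUT5) as references. Triplicates.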

For test [2], the target named is T2, Histone deacetylase 8 (Homo sapiens) (UniProt Q9BY41).
T2 sequence (whole entry): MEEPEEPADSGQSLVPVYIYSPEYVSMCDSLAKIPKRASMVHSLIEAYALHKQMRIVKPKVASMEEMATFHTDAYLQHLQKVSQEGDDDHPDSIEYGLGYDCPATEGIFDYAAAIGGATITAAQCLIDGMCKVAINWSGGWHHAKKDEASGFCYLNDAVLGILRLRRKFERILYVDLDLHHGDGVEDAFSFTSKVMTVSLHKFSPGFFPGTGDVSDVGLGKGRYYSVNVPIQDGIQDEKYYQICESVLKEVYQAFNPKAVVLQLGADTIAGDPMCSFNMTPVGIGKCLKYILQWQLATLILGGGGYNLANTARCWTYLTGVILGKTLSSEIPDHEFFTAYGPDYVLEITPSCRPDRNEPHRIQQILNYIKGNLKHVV
In words: Inhibition of recombinant human His6/SUMO-tagged HDAC8 expressed in Escherichia coli (BL21) DE3 pLysS assessed as residual activity at 50 uM using Boc-Lys(trifluoroacetyl)-AMC as substrate preincubated for 60 mins followed by substrate addition and measured after 60 mins by fluorescence assay relative to control. The note with it: time 120.0 min. The procedure, abridged:
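20 μM Boc-Lys(trifluoroacetyl)-AMC was then added for 60 min at 30 °C, the reaction stopped with 1.7 μM SATFMK and developed with 0.4 mg/ml trypsin, and AMC fluorescence read at Ex 350/Em 450 nm. Triplicates; percent relative activity.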

For test [3], the target named is Histone deacetylase 4 (Homo sapiens) (UniProt P56524). In words: Inhibition of recombinant human N-terminal GST-tagged HDAC4 (627 to end residues) expressed in baculovirus infected Sf9 insect cells assessed as residual activity at 50 uM using Boc-Lys(trifluoroacetyl)-AMC as substrate preincubated for 60 mins followed by substrate addition and measured after 60 mins by fluorescence assay relative to control. The conditions noted are these: time 120.0 min.
Sequence of Histone deacetylase 4 (Homo sapiens) (P56524 whole entry): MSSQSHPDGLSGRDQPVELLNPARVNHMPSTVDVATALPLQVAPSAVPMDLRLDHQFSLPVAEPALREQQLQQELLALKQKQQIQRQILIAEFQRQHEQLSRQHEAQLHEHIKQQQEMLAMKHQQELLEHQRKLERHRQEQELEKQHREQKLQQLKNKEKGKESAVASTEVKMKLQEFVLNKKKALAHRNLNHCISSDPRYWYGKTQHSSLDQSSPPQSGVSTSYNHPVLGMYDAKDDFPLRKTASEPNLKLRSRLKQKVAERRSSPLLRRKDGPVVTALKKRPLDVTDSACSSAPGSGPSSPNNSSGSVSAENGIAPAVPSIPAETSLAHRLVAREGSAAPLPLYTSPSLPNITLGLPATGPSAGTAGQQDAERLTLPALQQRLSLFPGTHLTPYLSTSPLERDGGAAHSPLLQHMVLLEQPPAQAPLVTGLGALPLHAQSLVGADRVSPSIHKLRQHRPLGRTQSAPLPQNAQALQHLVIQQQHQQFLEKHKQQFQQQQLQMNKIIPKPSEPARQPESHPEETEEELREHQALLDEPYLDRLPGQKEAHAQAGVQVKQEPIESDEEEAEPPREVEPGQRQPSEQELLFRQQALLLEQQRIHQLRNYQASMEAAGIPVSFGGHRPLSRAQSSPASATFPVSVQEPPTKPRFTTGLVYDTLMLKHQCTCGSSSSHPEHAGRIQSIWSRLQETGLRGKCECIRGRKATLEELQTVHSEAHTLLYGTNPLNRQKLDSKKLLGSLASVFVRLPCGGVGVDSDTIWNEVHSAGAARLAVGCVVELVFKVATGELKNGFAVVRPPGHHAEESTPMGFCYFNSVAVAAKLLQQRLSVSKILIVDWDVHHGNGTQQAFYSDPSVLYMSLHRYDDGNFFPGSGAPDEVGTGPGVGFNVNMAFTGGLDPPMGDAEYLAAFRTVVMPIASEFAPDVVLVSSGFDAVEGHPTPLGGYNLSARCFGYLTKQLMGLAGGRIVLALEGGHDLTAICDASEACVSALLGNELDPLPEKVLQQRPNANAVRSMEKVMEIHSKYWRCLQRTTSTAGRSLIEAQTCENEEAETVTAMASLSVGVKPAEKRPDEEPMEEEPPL

The next test relates to CCRF-CEM. In words: Cytotoxicity against human CCRF-CEM cells assessed as reduction in cell viability measured after 48 hrs by Hoechst 33342/propidium iodide staining based imaging analysis. It counts as functional. The procedure, abridged: (§1)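 Cells were seeded at 10,000 per well (HS-27 at 3,000) in 10% FBS RPMI (leukemic lines) or DMEM (MDA-MB-231, HS-27). Compound in DMSO (1% v/v final) at 0.5–100 µM for 48 h. Hoechst 33342 and PI were added 2 h before automated imaging; dead cells were co-stained. Quadruplicates. CC50 was taken by linear interpolation between the two concentrations nearest 50% death.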

For the next test, the system named is K562. In words: Cytotoxicity against human K562 cells assessed as reduction in cell viability measured after 48 hrs by Hoechst 33342/propidium iodide staining based imaging analysis. Format: functional. The procedure, abridged:
as §1

Another test relates to KCL-22. In words: Cytotoxicity against human KCL-22 cells assessed as reduction in cell viability measured after 48 hrs by Hoechst 33342/propidium iodide staining based imaging analysis. It counts as functional. The procedure, abridged: as §1

For the molecule `O=C(CN1C(=O)S/C(=C/c2ccco2)C1=O)Nc1nccs1`, the inhibition entry in test [1] is “inactive”. Also, the Activity in test [2] and in test [3] was > 50% in each case.

Take `COc1ccc(NC(=O)CN2C(=O)S/C(=C/c3ccco3)C2=O)cc1`: in test [1], the inhibition entry was “inactive”. Moreover, the Activity in test [2] and in test [3] was > 50% each time.

Regarding `O=C(CN1C(=O)S/C(=C/c2ccco2)C1=O)Nc1ccc(Cl)cc1C(F)(F)F`, the inhibition entry in test [1] is “inactive”. Moreover, the cytotoxic concentration (CC50) (as a rule, the concentration that lowers cell viability or growth by half) is 79.9 µM with CCRF-CEM, > 100 µM in the test on K562 and > 100 µM with KCL-22. The Activity in test [2] and in test [3] was > 50% each time.

For the molecule `Cc1ccc(NC(=O)CN2C(=O)S/C(=C/c3ccco3)C2=O)cc1Cl`, the inhibition result in test [1] was “inactive”. Besides, the Activity in test [2] and in test [3] was > 50% throughout.

Regarding `O=C(CN1C(=O)S/C(=C/c2ccco2)C1=O)Nc1ccc(Br)cc1F`, the inhibition result in test [1] was “inactive”. For the same molecule, the Activity in test [2] and in test [3] was > 50% each time.

Consider `Cc1c(NC(=O)CN2C(=O)S/C(=C/c3ccco3)C2=O)c(=O)n(-c2ccccc2)n1C`, for which the inhibition result in test [1] is “inactive”. The Activity in test [2] and in test [3] was > 50% throughout.

Regarding `O=C(CN1C(=O)S/C(=C/c2ccco2)C1=O)Nc1ccccc1`, the inhibition entry in test [1] was “inactive”. For the same molecule, the Activity in test [2] and in test [3] was > 50% throughout.

On to `O=C(CN1C(=O)S/C(=C/c2ccco2)C1=O)Nc1ccc(Br)c(Br)c1`, for which the Activity in test [2] and in test [3] was > 50% each time.

Regarding `O=C(CN1C(=O)S/C(=C/c2ccco2)C1=O)Nc1cc(C(F)(F)F)ccc1Cl`, the inhibition result in test [1] was “inactive”. Moreover, the Activity in test [2] and in test [3] was > 50% throughout.

As for `Cc1cc(NC(=O)CN2C(=O)S/C(=C/c3ccco3)C2=O)no1`, the inhibition result in test [1] is “inactive”. Moreover, the figures for the CC50 with CCRF-CEM, with K562 and with KCL-22 were > 100 µM, 98.6 µM and > 100 µM, respectively. Also, the Activity in test [2] and in test [3] was > 50% throughout.

Consider `O=C(CN1C(=O)S/C(=C/c2ccco2)C1=O)Nc1ccc(F)cc1`, for which the inhibition result in test [1] is “inactive”. For the same molecule, the Activity in test [2] and in test [3] was > 50% throughout.

As to `O=C(CN1C(=O)S/C(=C/c2ccco2)C1=O)Nc1c(F)cc(Br)cc1F`, the inhibition result in test [1] was “inactive”. Besides, the Activity in test [2] and in test [3] was > 50% throughout.

Consider `O=C(CN1C(=O)S/C(=C/c2ccco2)C1=O)Nc1ccccc1F`, for which the inhibition result in test [1] was “inactive”. Moreover, the Activity in test [2] and in test [3] was > 50% in each case.

With `O=C(CN1C(=O)S/C(=C/c2ccco2)C1=O)Nc1ccc(F)cc1F`, the inhibition entry in test [1] was “inactive”. The Activity in test [2] and in test [3] was > 50% in each case.

Regarding `O=C(CN1C(=O)S/C(=C/c2ccco2)C1=O)Nc1ccccn1`, in test [1], the inhibition entry is “inactive”. Also, the Activity in test [2] and in test [3] was > 50% in each case.

Take `O=C(CN1C(=O)S/C(=C/c2ccco2)C1=O)Nc1ccc(Br)cc1`: the inhibition result in test [1] is “inactive”. In addition, the CC50 with CCRF-CEM stood at 81 µM; in the test with K562, 94 µM; in the test with KCL-22, 98.2 µM. For the same molecule, the Activity in test [2] and in test [3] was > 50% throughout.

On to `O=C(CN1C(=O)S/C(=C/c2ccco2)C1=O)Nc1cccc(F)c1`, for which, in test [1], the inhibition result is “inactive”. In addition, the Activity in test [2] and in test [3] was > 50% each time.

For `O=C(CN1C(=O)S/C(=C/c2ccco2)C1=O)Nc1cccc(C(F)(F)F)c1`, the inhibition entry in test [1] is “inactive”. The Activity in test [2] and in test [3] was > 50% in each case.

As to `O=C(CN1C(=O)S/C(=C/c2ccco2)C1=O)Nc1ccc(Oc2ccccc2)cc1`, in test [1], the inhibition result is “inactive”. Besides, the Activity in test [2] and in test [3] was > 50% in each case.

In the case of `Cc1ccc(NC(=O)CN2C(=O)S/C(=C/c3ccco3)C2=O)cc1`, the inhibition result in test [1] was “inactive”. Moreover, the half-maximal cytotoxic concentration (CC50) is 102 µM in the test on CCRF-CEM, > 100 µM in the test with K562 and > 100 µM in the test with KCL-22. Besides, the Activity in test [2] and in test [3] was > 50% each time.
